Results of several laboratories.
Compare with care: the assays were run in different laboratories.
Target: Calcium/calmodulin-dependent protein kinase type II subunit alpha (CAMK2A, Homo sapiens, UniProt Q9UQM7)

`O=C(Nc1c[nH]nc1C(=O)NC1CCNCC1)c1cc(F)cc(F)c1` gave a remaining binding of 100% (binding; competition with immobilised ligand; 1 µM).
For `CN(C)c1nccc(-c2cnc3ncccn23)n1`, the remaining binding was 92% (binding; 1 µM).
For `O=C(N1CCS(=O)(=O)CC1)N1C[C@H](c2ccc(OC(F)(F)F)cc2)C[C@H](c2nc(C3CC3)no2)C1`, the remaining binding was 100% (cell-free assay; competition with immobilised ligand; 1 µM).
For `COc1cnc(Nc2cccc(S(N)(=O)=O)c2)nc1N1CCN(c2ccccc2)CC1`, the remaining binding was 87% (binding; competition with immobilised ligand; 1 µM).
The remaining binding of `Cn1nc(C(=O)NCc2ccc(C(=O)O)cc2)cc1-c1ccc2[nH]ccc2c1` is reported as 79% (cell-free assay; competition with immobilised ligand; 0.1 µM).
The remaining binding of `N[C@@H]1CCN(c2nccc(-c3cnn4ncccc34)n2)C1` is reported as 100% (binding; 1 µM).
`FC(F)(F)Oc1cccc(-c2cnc3ccc(-c4ccncc4)nn23)c1` has a remaining binding of 14% (cell-free assay; competition with immobilised ligand; 5 µM).
`CN(C)c1ncc(F)c(-c2cnn3ncccc23)n1` has a remaining binding of 63% (binding; 1 µM).
With `COc1ncc2cc3ccccc3nc2c1C#N` the remaining binding was 95% (cell-free assay; competition with immobilised ligand; 5 µM).
`COc1ccc2c(c1)O[C@H](c1ccc(OC)c(OC)c1)C[C@@H]2NC(=O)C1(c2ccc3c(c2)OC(F)(F)O3)CC1` has a remaining binding of 100% (cell-free assay; competition with immobilised ligand; 1 µM).
For `Cc1cnc(Nc2ccc(C(=O)N3CCC(N4CCCC4)CC3)cc2)nc1-c1cc2ccccc2s1`, the remaining binding was 58% (binding; competition with immobilised ligand; 1 µM).
`CC1CCCN1c1nccc(-c2cnn3ncccc23)n1` (stereo not shown) gave a remaining binding of 90% (binding; 1 µM).
`O=C(NCCCN1CCOCC1)c1ccc(Nc2nccc(-c3cc4ccccc4s3)n2)cc1` has a remaining binding of 68% (binding; competition with immobilised ligand; 1 µM).
With `FC(F)(F)c1ccc2c(c1)nc(-c1cccnc1)n2C1CC1` the remaining binding was 88% (cell-free assay; competition with immobilised ligand; 1 µM).
For `c1cnn2ncc(-c3ccnc(N4CCC45COC5)n3)c2c1`, the remaining binding was 76% (binding; 1 µM).
With `c1cncc(-c2cccc(Nc3nccc(NC4CCCCC4)n3)c2)c1` the remaining binding was 84% (binding; competition with immobilised ligand; 10 µM).
`O=C(NC[C@@H]1[C@H]2CN(C(=O)OCc3cc(C(F)(F)F)cc(C(F)(F)F)c3)C[C@@H]12)c1ccc2[nH]nnc2c1` has a remaining binding of 91% (cell-free assay; competition with immobilised ligand; 1 µM).
`C[C@@H](c1ccc(-n2cnc3c(N)ncnc32)cc1)N1CCc2nn(C)c(Cc3ccccc3)c2C1=O` gave a remaining binding of 91% (binding; competition with immobilised ligand; 0.1 µM).
`CCOC(=O)c1cc2cc(-c3cc(C(=O)NCc4ccc(C(=O)O)cc4)nn3C)ccc2[nH]1` gave a remaining binding of 76% (cell-free assay; competition with immobilised ligand; 0.1 µM).
`C[C@H]1CCN(c2nccc(-c3cnn4ncccc34)n2)C1` gave a remaining binding of 91% (binding; 1 µM).
`Nc1ncc2c(n1)-c1c([nH]c3ccc(C#CC4CC4)cc13)CCCC2` has a remaining binding of 100% (binding; competition with immobilised ligand; 1 µM).
`O=C(c1ccc(Nc2ncc(Cl)c(-c3ccc(Cl)s3)n2)cc1)N1CCC(N2CCCC2)CC1` has a remaining binding of 82% (binding; competition with immobilised ligand; 1 µM).
